In the library only some 4.2% were active in any assay of this set; here they are far more common.
hERG rescue: shields human hERG channel from block by proarrhythmic agents | Q12809 | activation (rescue from dofetilide block), less the hit threshold, % at 10 µM | CHO-hERG, FluxOR thallium flux, dofetilide IC70 present | AID 1511 | actives 0.51% (n = 310,000);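 active = activation above the mean of controls blocked by dofetilide plus 5 SD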;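 note: thallium influx through hERG after potassium depolarization seen as dye fluorescence rise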
KCNQ1 inh: blocks the human KCNQ1 potassium channel; P51787; CHO-K1 KCNQ1, FluxOR thallium flux fluorescence; hits give high values; B-score at 10 µM; actives 1.3% (n = 310,000); AID 2642;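 active = compounds whose thallium flux B-score, printed positive for inhibition, exceeds three library SD while starting fluorescence stays within three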;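 note: channel opened by potassium depolarization with thallium stimulus after 20 min compound exposure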
SUMO Mot1 rescue: inhibitors of SUMOylation pathway: yeast Mot1-301 growth rescue; S. cerevisiae Mot1-301 growth rescue, ATP luminescence, 38.5C; percent above DMSO median, 100 means doubled; growth rescue, % at 18.8 µM; actives 1% (n = 320,000);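 active = every valid replicate shows activation above 250% relative to neutral control wells; inactive = the rest, any valid replicate at or below 250%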;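 note: OY570 slx delta 5 strain wells were the positive control but not used for scaling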
KCC2 mod: modulates chloride dependent transport by human KCC2 | actives 2.2% (n = 190,000) | KCC2 cells, thallium flux FluoZin-2 fluorescence | B-score of Tl+ flux slope (higher = more flux/activation; lower = inhibition) at 10 µM | Q9H2X9;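 active = thallium flux slope and its plate-corrected score both differing from the plate sample mean at a set confidence after two filtering rounds, in either direction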;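 note: slope of fluorescence scaled to starting intensity during 10 to 20 s after thallium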
AI-2 QS mod: modulators of Vibrio harveyi AI-2 quorum sensing system. Vibrio harveyi JMH597 AI-2 luminescence/OD600 ratio, 9 h; hits give low values; strain lacks LuxN and CqsS sensors; 0 = neutral-control median. activity change, % at 7.5 µM. actives 0.4% (n = 300,000); in the data active = activity change below about -75%, passing the limit was not always enough;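 note: luminescence divided by OD600 gain over 9 h not by final OD600 alone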
KCNQ1 act: human KCNQ1 channel potentiation or activation | actives 0.35% (n = 310,000) | B-score at 10 µM | CHO-K1 KCNQ1, thallium flux FluxOR fluorescence; hits give high values | P51787;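 active = fluorescence ratio B-score, a plate-corrected score, at least three library SD, with initial intensity B-score within 5 SD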
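Material: CHO-K1 cells stably expressing KCNQ1. Medium: assay buffer for compound exposure, DMSO matched across wells. Reagent: K+/Tl+ depolarizing stimulus. Compound dosing: single-concentration screen. Times: 37 °C overnight plating, 90-min dark dye load, 20-min compound pretreatment. Technique: FluxOR Tl+ flux fluorescence.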
Yeast Mot1 SUMO: yeast SUMO pathway inhibition in dose response; shares compounds with SUMO Mot1 rescue; S. cerevisiae Mot1-301 galactose growth, ATP luminescence, 24 h; -100 = growth of slx-deleted rescue strain; growth activity, percent, % at 42 µM; 2,300 tested, under 10 active;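 active = Signal drops as the depositor expects, and the fitted half-maximal dose is no more than ten times the top valid tested dose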;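 note: more negative values mean stronger growth rescue toward the control strain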
Numbers without * were called inactive; i = inactive; . = not tested or not shown; + = active, no number.

SMILES	hERG rescue	KCNQ1 inh	SUMO Mot1 rescue	KCC2 mod	AI-2 QS mod	KCNQ1 act	Yeast Mot1 SUMO
COc1ccc(-n2nnc3c(=O)n(CC(=O)N4CCCc5ccccc54)cnc32)cc1	-1	i	-4	-1.1	34	i	.
CC(C)N(Cc1nc(-c2ccccc2)no1)S(=O)(=O)c1ccccc1	-6	i	29	-0.12	4	i	.
O=C(Nc1ccc2ccccc2c1)N1CCCN(CCOc2ccccc2)CC1	-10	i	425*	-0.99	6	i	0
COc1ccc(Nc2oc(-c3cccs3)nc2C#N)cc1	-4	i	918*	0.29	2	i	-1
Cc1cc(C(=O)NN)n[nH]1	-3	i	590*	0.037	12	i	0
C[C@H]1CN(S(=O)(=O)c2c(F)cccc2F)CCN1S(=O)(=O)c1ccc2c(c1)OCCO2	.	.	30	.	.	.	.
CCN(CC)c1c([N+](=O)[O-])c(=O)n(C)c2ccccc12	-10	i	5	-2.2	13	i	.
COc1ccc2cc(C#N)c(Nc3cccc(F)c3)nc2c1	-12	i	572*	0.38	8	i	0
CN(C)C(=O)CNC(=O)C1CCCCC1	-5	i	+	-0.38	11	i	0
O=C1CCCN1CCC(=O)N1CCCC(N2CCN(c3ccccc3F)CC2)C1 (stereo not given)	-10	i	481*	.	17	i	0
O=C(CCNS(=O)(=O)c1cccc2nsnc12)NCCC1=CCCCC1	-8	i	712*	-0.49	21	i	0
O=C(COc1ncnc2c(Cl)cc(Cl)cc12)NCCC1=CCCCC1	-7	i	420*	1.8	4	i	0
CC(C)c1ccc(NC(=O)Cn2ncn3c(cc4ccccc43)c2=O)cc1	-11	i	4	.	-5	i	.
COc1ccc(C(=O)COc2ccccc2C(=O)Nc2ccccc2)cc1	-5	i	3	0.034	20	i	.
O=C(COC(=O)c1ccccc1SCC(=O)N1CCCC1)NC1CCS(=O)(=O)C1 (stereo not given)	-7	i	-25	.	24	i	.
COc1ccc(S(=O)(=O)N2CCN(c3ccc(F)cc3)CC2)cc1C(=O)N1CCOCC1	-8	i	432*	.	2	i	0

Bioassay records as filed in PubChem BioAssay.
